pIC50: −log10 of the molar value. Where a name gives a salt, the structure may show the parent alone. Bounds are passed on as bounds.

The first test has as its system Thoracic aorta. The test can be described thus: Ratio of IC50 for prazosin to IC50 for compound in noradrenaline-contracted Wister rat thoracic aorta rings. It is filed as functional.
For the compound `CN1CCN(CC(=O)NNc2nncc3ccccc23)CC1`, the “Ratio IC50” value amounted to 3. As for `COc1ccccc1N1CCN(CCC(=O)NNc2nncc3ccccc23)CC1`, the “Ratio IC50” value was found to be 5.

In another test the test system is Thoracic aorta. The test can be described thus: Vasorelaxant activity in Wister rat thoracic aorta rings assessed as reduction in maximal noradrenaline-induced spasms. It is filed as functional, tissue-based. In short, it runs like this: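 Aortic preparations equilibrated for 2 h at 2 g resting tension. Contraction to norepinephrine hydrochloride (10^-6 M) was recorded before and after exposure to increasing concentrations of compound. Compounds came from a 0.01 M DMSO stock. Vehicle controls used DMSO alone at matching concentrations.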
With `O=C(CCN1CCN(c2ccc(Cl)cc2)CC1)NNc1nncc2ccccc12`, the negative logarithm of the IC50 (pIC50) was 3.15. As to `O=C(CCn1ccnc1)NNc1nncc2ccccc12`, the negative logarithm of the IC50 (pIC50) is 3.09. Regarding `CCOC(=O)N1CCN(CCC(=O)NNc2nncc3ccccc23)CC1`, the negative logarithm of the IC50 (pIC50) was under 3.00. Turning to `O=C(CN1CCOCC1)NNc1nncc2ccccc12`, the pIC50 was 3.37. `O=C(CN1CCN(c2cccc(C(F)(F)F)c2)CC1)NNc1nncc2ccccc12`: the pIC50 was 3.39. In the case of `CN1CCN(CC(=O)NNc2nncc3ccccc23)CC1`, the pIC50 is 3.80.

Consider `CN1CCN(CCC(=O)NNc2nncc3ccccc23)CC1`, for which the pIC50 is 3.44.

For the compound `O=C(CCN1CCN(c2cccc(C(F)(F)F)c2)CC1)NNc1nncc2ccccc12`, the pIC50 is 3.30. For `O=C(CN1CCN(c2ccccc2)CC1)NNc1nncc2ccccc12`, the pIC50 was 3.25. For `O=C(Cn1ccnc1)NNc1nncc2ccccc12`, the negative logarithm of the IC50 (pIC50) was 3.21. `O=C(CN1CCN(c2ccc(Cl)cc2)CC1)NNc1nncc2ccccc12`: the negative-log IC50 (pIC50) is 3.35. For the compound `O=C(CCN1CCN(c2ccccc2)CC1)NNc1nncc2ccccc12`, the pIC50 was 3.57. On to `COc1cc2nc(N3CCN(C(=O)c4ccco4)CC3)nc(N)c2cc1OC` [PRAZOSIN HYDROCHLORIDE], for which the negative-log IC50 (pIC50) is 3.32. As for `O=C(CCN1CCOCC1)NNc1nncc2ccccc12`, the negative logarithm of the IC50 (pIC50) is 3.24. Still for that read-out and setting: as for `COc1ccccc1N1CCN(CCC(=O)NNc2nncc3ccccc23)CC1`, the figure is 4.00; as for `CCOC(=O)N1CCN(CC(=O)NNc2nncc3ccccc23)CC1`, under 3.00; as for `COc1ccccc1N1CCN(CC(=O)NNc2nncc3ccccc23)CC1`, 3.26.

The pIC50 is −log10 of the IC50, conventionally taken in molar units.
